Reference: the M2OR odorant receptor database
Positions count from the first letter of the chain named.

Key:
Conditions in all cases: stereoisomer not certain
UniProt Q7TR71 = target: T1, UniProt Q7TR71
T1 sequence (whole entry): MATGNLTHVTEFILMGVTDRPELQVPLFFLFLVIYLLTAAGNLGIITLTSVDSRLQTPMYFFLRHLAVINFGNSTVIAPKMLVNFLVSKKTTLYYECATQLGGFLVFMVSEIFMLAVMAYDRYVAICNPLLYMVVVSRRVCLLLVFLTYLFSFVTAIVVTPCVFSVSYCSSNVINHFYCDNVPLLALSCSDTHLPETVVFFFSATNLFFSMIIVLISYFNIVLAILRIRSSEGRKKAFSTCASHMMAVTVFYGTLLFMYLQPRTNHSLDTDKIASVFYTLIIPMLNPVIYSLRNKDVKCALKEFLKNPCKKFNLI
Outline: (§1)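 Assay methods differ from source to source, frequently being transient luciferase assays in mammalian cell lines. For each receptor–molecule pair, the label responsive (active) applies when the original authors judged the measured signal statistically different from baseline, and non-responsive (inactive) applies otherwise.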

UniProt Q7TR75 = target: UniProt Q7TR75
Outline: as §1

UniProt Q7TRA1 = target: T2, UniProt Q7TRA1
T2 sequence (whole entry): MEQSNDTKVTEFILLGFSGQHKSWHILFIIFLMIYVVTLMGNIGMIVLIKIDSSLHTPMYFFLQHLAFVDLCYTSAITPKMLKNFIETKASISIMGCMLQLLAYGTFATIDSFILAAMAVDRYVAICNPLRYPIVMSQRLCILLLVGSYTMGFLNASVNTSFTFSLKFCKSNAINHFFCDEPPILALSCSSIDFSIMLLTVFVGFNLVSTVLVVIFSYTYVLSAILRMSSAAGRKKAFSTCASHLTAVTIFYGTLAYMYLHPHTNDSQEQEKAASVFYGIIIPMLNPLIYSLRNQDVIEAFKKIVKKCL
Outline: as §1

UniProt Q7TRA2 = target: T3, UniProt Q7TRA2
T3 sequence (whole entry): T2 sequence (whole entry) with S18A, I86T, I94F, M95I, S112C, V208L, T219I, V221I, V305A
Outline: as §1

UniProt Q7TRA3 = target: T4, UniProt Q7TRA3
T4 sequence (whole entry): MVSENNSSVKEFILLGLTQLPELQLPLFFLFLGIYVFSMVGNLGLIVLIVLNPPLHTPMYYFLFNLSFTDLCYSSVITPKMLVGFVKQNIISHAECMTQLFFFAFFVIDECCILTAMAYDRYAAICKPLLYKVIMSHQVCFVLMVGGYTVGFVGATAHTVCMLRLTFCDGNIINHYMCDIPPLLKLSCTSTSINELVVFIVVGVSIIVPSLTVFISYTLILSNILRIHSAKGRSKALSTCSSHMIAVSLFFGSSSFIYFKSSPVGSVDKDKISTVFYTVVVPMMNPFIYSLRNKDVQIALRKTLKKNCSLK
Outline: as §1

UniProt Q7TRB8 = target: UniProt Q7TRB8
Outline: as §1

UniProt Q7TRE4 = target: T5, UniProt Q7TRE4
T5 sequence (whole entry): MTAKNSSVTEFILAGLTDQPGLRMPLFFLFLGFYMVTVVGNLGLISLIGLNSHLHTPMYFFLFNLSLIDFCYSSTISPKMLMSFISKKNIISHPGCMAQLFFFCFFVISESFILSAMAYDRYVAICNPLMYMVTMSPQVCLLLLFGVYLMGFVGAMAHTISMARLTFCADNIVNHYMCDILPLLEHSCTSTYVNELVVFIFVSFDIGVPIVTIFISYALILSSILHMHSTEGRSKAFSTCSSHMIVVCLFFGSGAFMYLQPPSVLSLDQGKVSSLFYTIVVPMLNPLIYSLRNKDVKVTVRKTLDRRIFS
Outline: as §1

UniProt Q7TRW1 = target: T6, UniProt Q7TRW1
T6 sequence (whole entry): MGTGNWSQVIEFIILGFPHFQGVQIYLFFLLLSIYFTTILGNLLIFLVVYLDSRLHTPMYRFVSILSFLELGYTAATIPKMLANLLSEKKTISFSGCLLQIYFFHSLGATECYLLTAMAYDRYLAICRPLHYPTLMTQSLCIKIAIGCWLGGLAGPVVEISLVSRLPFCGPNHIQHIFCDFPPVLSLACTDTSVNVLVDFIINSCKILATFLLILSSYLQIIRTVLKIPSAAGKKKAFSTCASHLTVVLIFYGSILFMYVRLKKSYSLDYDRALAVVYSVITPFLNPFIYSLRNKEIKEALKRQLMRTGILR
Outline: as §1

UniProt Q7TS17 = target: UniProt Q7TS17
Outline: as §1

UniProt Q7TS37 = target: UniProt Q7TS37
Outline: as §1

UniProt Q7TS40 = target: UniProt Q7TS40
Outline: as §1

UniProt Q8VEU7 = target: T7, UniProt Q8VEU7
T7 sequence (whole entry): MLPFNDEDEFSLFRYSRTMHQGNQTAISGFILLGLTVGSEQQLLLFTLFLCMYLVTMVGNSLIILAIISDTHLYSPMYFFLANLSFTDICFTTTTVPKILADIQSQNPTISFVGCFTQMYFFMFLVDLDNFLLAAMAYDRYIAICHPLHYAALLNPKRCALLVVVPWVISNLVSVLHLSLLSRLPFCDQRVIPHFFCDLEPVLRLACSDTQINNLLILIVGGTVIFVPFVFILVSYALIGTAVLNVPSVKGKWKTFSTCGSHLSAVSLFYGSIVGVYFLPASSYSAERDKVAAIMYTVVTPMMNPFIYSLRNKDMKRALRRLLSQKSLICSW
Outline: as §1

UniProt Q8VF05 = target: T8, UniProt Q8VF05
T8 sequence (whole entry): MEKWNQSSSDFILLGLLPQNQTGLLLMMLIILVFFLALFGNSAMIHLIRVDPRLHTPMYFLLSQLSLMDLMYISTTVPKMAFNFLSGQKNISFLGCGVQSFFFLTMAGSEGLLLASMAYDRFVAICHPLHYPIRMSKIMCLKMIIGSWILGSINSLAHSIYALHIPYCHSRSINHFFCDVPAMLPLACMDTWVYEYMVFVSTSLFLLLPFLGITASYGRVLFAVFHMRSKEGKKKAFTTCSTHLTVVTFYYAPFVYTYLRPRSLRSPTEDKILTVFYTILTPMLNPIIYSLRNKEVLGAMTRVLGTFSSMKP
Outline: as §1

UniProt Q7TR79 = target: T9, UniProt Q7TR79
T9 sequence (whole entry): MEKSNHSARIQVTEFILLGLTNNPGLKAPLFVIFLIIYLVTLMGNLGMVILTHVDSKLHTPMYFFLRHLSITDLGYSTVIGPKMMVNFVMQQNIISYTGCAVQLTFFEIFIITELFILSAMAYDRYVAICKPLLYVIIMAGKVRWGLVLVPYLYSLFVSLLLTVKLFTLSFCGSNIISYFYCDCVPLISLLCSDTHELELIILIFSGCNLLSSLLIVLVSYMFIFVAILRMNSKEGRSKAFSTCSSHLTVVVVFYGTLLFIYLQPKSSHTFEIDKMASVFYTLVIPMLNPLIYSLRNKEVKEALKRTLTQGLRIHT
Outline: as §1

UniProt Q7TRX0 = target: T10, UniProt Q7TRX0
T10 sequence (whole entry): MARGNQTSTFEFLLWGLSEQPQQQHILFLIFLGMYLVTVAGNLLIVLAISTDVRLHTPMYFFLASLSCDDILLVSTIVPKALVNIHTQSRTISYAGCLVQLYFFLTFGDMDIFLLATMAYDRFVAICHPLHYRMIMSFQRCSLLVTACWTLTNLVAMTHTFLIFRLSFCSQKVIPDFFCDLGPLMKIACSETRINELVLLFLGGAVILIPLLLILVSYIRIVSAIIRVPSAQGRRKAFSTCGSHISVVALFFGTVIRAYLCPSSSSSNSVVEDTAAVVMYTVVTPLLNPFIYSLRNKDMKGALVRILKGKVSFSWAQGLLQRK
Outline: as §1

UniProt Q7TRM0 = target: T11, UniProt Q7TRM0
T11 sequence (whole entry): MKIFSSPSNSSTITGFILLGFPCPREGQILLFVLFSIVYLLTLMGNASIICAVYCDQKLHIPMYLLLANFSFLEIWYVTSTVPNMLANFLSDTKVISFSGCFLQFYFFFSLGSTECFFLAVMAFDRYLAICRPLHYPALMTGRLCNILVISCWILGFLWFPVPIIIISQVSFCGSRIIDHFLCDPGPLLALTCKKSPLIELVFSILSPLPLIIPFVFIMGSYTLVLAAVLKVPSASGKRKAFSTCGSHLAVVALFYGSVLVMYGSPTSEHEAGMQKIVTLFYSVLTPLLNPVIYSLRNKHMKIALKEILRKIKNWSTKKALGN
Outline: as §1

UniProt Q7TRN9 = target: T12, UniProt Q7TRN9
T12 sequence (whole entry): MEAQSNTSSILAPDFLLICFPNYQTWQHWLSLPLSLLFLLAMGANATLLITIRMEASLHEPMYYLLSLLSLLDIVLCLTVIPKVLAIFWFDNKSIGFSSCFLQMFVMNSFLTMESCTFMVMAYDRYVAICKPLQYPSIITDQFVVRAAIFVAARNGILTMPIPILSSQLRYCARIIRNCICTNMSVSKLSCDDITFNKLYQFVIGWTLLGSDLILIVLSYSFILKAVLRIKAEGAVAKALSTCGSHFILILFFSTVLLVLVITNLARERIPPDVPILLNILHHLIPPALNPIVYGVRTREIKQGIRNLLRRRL
Outline: as §1

UniProt Q7TRR8 = target: T13, UniProt Q7TRR8
T13 sequence (whole entry): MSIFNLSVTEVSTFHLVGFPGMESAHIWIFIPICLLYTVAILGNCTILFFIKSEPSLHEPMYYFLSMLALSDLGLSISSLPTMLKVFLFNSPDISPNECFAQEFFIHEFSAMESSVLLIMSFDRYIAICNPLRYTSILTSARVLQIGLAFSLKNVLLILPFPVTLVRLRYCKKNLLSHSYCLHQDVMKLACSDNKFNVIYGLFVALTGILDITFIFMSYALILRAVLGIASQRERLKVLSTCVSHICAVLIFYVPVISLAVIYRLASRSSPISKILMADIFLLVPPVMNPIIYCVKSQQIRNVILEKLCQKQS
Outline: as §1

Chain of UniProt Q7TRB8 (Q7TRB8 as listed by the source): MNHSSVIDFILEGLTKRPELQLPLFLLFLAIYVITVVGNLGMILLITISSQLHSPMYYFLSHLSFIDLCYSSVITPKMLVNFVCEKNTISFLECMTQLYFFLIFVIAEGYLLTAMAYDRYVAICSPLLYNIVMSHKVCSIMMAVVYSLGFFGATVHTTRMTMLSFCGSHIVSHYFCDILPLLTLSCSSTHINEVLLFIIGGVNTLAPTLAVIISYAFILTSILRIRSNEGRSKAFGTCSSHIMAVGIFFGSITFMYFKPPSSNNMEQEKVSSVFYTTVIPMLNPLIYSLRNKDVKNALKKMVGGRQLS
Chain of UniProt Q7TS40 (Q7TS40 as listed by the source): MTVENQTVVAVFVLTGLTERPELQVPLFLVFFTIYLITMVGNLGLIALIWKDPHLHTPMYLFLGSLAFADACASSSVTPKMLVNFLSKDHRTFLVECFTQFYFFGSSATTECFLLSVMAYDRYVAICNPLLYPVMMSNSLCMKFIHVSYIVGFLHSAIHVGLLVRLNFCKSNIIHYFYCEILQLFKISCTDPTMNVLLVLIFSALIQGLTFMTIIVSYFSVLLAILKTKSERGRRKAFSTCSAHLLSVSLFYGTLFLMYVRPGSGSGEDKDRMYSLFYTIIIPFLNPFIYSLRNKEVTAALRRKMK
Chain of UniProt Q7TS37 (Q7TS37 as listed by the source): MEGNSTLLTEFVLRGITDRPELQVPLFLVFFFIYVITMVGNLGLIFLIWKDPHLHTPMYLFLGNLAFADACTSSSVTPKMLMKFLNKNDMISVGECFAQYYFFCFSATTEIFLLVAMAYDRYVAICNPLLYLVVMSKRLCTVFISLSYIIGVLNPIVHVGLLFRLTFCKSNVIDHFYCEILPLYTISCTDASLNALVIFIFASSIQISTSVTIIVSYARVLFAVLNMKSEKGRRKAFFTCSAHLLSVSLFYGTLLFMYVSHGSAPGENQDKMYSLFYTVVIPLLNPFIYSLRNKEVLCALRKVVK
Chain of UniProt Q7TR75 (Q7TR75 as listed by the source): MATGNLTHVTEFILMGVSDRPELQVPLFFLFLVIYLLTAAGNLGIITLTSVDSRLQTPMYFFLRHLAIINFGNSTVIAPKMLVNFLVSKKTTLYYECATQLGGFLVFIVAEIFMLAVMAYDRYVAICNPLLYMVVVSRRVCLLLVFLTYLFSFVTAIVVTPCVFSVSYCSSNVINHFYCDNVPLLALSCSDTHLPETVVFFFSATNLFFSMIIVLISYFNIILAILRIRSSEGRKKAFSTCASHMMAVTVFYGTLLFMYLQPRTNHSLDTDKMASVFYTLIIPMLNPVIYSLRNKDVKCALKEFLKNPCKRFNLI
Chain of UniProt Q7TS17 (Q7TS17 as listed by the source): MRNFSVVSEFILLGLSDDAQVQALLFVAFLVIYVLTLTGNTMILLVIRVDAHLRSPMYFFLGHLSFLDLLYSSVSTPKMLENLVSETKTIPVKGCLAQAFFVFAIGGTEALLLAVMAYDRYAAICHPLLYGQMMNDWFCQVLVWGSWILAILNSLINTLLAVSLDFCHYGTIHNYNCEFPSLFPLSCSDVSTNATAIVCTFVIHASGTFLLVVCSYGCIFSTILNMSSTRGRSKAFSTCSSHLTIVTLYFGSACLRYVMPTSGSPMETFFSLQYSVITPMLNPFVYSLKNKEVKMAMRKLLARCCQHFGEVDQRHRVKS

SMILES | odorant receptor agonist call (UniProt Q7TR71) | odorant receptor agonist call (UniProt Q7TR75) | odorant receptor agonist call (UniProt Q7TRA1) | odorant receptor agonist call (UniProt Q7TRA2) | odorant receptor agonist call (UniProt Q7TRA3) | odorant receptor agonist call (UniProt Q7TRB8) | odorant receptor agonist call (UniProt Q7TRE4) | odorant receptor agonist call (UniProt Q7TRW1) | odorant receptor agonist call (UniProt Q7TS17) | odorant receptor agonist call (UniProt Q7TS37) | odorant receptor agonist call (UniProt Q7TS40) | odorant receptor agonist call (UniProt Q8VEU7) | odorant receptor agonist call (UniProt Q8VF05) | odorant receptor agonist call (UniProt Q7TR79) | odorant receptor agonist call (UniProt Q7TRX0) | odorant receptor agonist call (UniProt Q7TRM0) | odorant receptor agonist call (UniProt Q7TRN9) | odorant receptor agonist call (UniProt Q7TRR8)
O=c1ccc2ccccc2o1 | active | active | inactive | inactive | active | active | active | inactive | active | active | inactive | inactive | inactive | – | – | – | – | –
CCCCCCCC(C)=O | inactive | – | – | – | inactive | – | inactive | inactive | – | – | – | inactive | inactive | inactive | inactive | – | – | –
CCCCCCCCCCO | inactive | – | – | – | inactive | – | inactive | inactive | – | – | – | inactive | inactive | inactive | inactive | – | – | –
CCC(=O)O | inactive | – | – | – | inactive | – | inactive | inactive | – | – | – | inactive | inactive | inactive | inactive | – | – | –
CCCCCCCCCO | inactive | – | – | – | inactive | – | inactive | inactive | – | – | – | inactive | inactive | inactive | inactive | inactive | active | inactive
O=C(c1ccccc1)c1ccccc1 | inactive | – | – | – | active | – | inactive | inactive | – | – | – | inactive | inactive | inactive | inactive | – | – | –
CCCCOC=O | inactive | – | – | – | inactive | – | inactive | inactive | – | – | – | inactive | inactive | inactive | inactive | – | – | –
